The values below come from the RNAGym collection of RNA variant scans (doi:10.1002/anie.201605470).

B1: Osa-1-4 twister ribozyme (parent)
chain: CCGCCUAACACUGCCAAUGCCGGUCCCAAGCCCGGAUAAAAGUGGAGGGGGCGG

Variants of B1 are the subject of this data set. Nature of the data set: self-cleavage, relative activity (ratio to wild type); higher = more cleavage; co-transcriptional. The essentials: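 The 48 positions downstream of the cleavage site in a DNA template for a 54-nucleotide Oryza sativa twister ribozyme carried 97 % wild-type base and 1 % of each other base. After in vitro transcription (2 h, 37 °C) with co-transcriptional self-cleavage, the RNA was reverse-transcribed with a template-switching oligonucleotide, PCR-amplified and deep-sequenced. Relative activity is the fraction cleaved, judged by reads with or without upstream sequence and normalised to wild type.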
With A36C G19C, the self-cleavage is 0.56.
With A36C G19A, the self-cleavage was 0.76.
In the case of A36C G19U it was 0.82; in that of A36C C27G, 0.05.
Regarding A36C C27U, the self-cleavage turned out to be 0.09.
The same measure for A36C C27A: 0.07; for A36C G50U: 0.37.
In the case of A36C G50C it was 0.22.
The same measure for A36C G50A: 0.77; for A36C G30A: 0.02.
Take A36C G30C: the self-cleavage is 0.05.
In the case of A36C G30U it was 0.03.
The same measure for A36G C14G: 0.37.
In the case of A36G C14A it was 0.19.
In the case of A36G C14U, the self-cleavage is 0.88.
The same measure for A36C G48A: 0.05.
The same measure for A36C G48C: 0.05; for A36C G48U: 0.04; for A36C C52G: 0.51.
In the case of A36C C52U it was 0.82; in that of A36C C52A, 0.37.
For the variant A36C G23A, the self-cleavage stood at 0.09.
The same measure for A36C G23C: 0.03; for A36C G23U: 0.05.
In the case of A36C G45C it was 0.04; in that of A36C G45A, 0.07; in that of A36C G45U, 0.05.
On to A36G G19A, for which the self-cleavage was determined as 0.8.
In the case of A36G C33G it was 0.09; in that of A36G C33U, 0.94; in that of A36G C33A, 0.14.
The same measure for A36G: 1.03; for A36C G13A: 0.04.
The same measure for A36C G13C: 0.03.
In the case of A36C G13U, the self-cleavage is 0.02.
The same measure for A36C C33A: 0.06.
Take A36C C33G: the self-cleavage worked out at 0.04.
The same measure for A36C C33U: 0.13; for A36C G22A: 0.6.
The same measure for A36C G22C: 0.08.
In the case of A36C G22U it was 0.35.
Consider A36G A40C, for which the self-cleavage worked out at 0.1.
The same measure for A36G A40U: 0.96; for A36G A40G: 0.95.
The same measure for A36G C26A: 0.06; for A36G C26G: 0.13; for A36G C26U: 0.98.
In the case of A36G C27G it was 0.13.
On to A36G C27U, for which the self-cleavage stood at 0.32.
In the case of A36G C27A it was 0.38.
In the case of A36G A41C it was 0.97; in that of A36G A41G, 0.89.
In the case of A36G A41U it was 0.99.
With A36C G44U, the self-cleavage amounted to 0.37.
The same measure for A36C G44C: 0.58; for A36C G44A: 0.16.
A36G C20A: the self-cleavage was determined as 0.87.
In the case of A36G C20U it was 0.99; in that of A36G C20G, 0.12.
In the case of A36C C11G it was 0.08; in that of A36C C11U, 0.26.
A36C C11A: the self-cleavage was 0.11.
In the case of A36G A8C it was 0.1.
In the case of A36G A8G it was 0.66.
The same measure for A36G A8U: 0.53.
Take A36C U12A: the self-cleavage turned out to be 0.13.
The same measure for A36C U12G: 0.13.
Take A36C U12C: the self-cleavage was 0.08.
In the case of A36G C9U it was 0.77; in that of A36G C9A, 0.53; in that of A36G C9G, 0.89.
In the case of A36C C14U it was 0.09.
The same measure for A36C C14G: 0.06.
Regarding A36C C14A, the self-cleavage is 0.06.
The same measure for A36G C31A: 0.04; for A36G C31U: 1.01.
Regarding A36G C31G, the self-cleavage is 0.16.
In the case of A36C U24A it was 0.06; in that of A36C U24G, 0.03.
The same measure for A36C U24C: 0.07.
The same measure for A36C G53U: 0.13; for A36C G53C: 0.06; for A36C G53A: 0.19.
Take A36G G13U: the self-cleavage was determined as 0.03.
The same measure for A36G G13A: 0.24; for A36G G13C: 0.03.
In the case of A36G A38C it was 1.07; in that of A36G A38G, 0.99; in that of A36G A38U, 1.01.
The same measure for A36C C20A: 0.81.
As to A36C C20G, the self-cleavage was found to be 0.09.
In the case of A36C C20U it was 0.88; in that of A36C U43A, 0.15.
The same measure for A36C U43C: 0.13.
In the case of A36C U43G it was 0.11.
Take A36G C15G: the self-cleavage was 0.84.
In the case of A36G C15U it was 0.89; in that of A36G C15A, 0.85.
In the case of A36C C25A it was 0.06; in that of A36C C25G, 0.04; in that of A36C C25U, 0.1.
The same measure for A36C G54C: 0.19.
For A36C G54A, the self-cleavage came out at 0.27.
The same measure for A36C G54U: 0.55; for A36C C26U: 0.12.
The same measure for A36C C26G: 0.06; for A36C C26A: 0.03; for A36C U37G: 0.93.
The same measure for A36C U37A: 0.53; for A36C U37C: 0.98.
Consider A36C G34C, for which the self-cleavage came to 0.39.
In the case of A36C G34U it was 0.75; in that of A36C G34A, 0.88; in that of A36G A7C, 0.05.
The same measure for A36G A7U: 0.1; for A36G A7G: 0.5.
In the case of A36G C32U it was 0.17; in that of A36G C32G, 0.16.
For A36G C32A, the self-cleavage was found to be 0.09.
As for A36C C21U, the self-cleavage came out at 0.46.
The same measure for A36C C21G: 0.05.
On to A36C C21A, for which the self-cleavage turned out to be 0.54.
The same measure for A36C G49C: 0.06.
Turning to A36C G49U, the self-cleavage worked out at 0.06.
In the case of A36C G49A it was 0.06.
In the case of A36C C31G it was 0.04; in that of A36C C31U, 0.1.
The same measure for A36C C31A: 0.03; for A36C C32U: 0.07; for A36C C32G: 0.06.
For the variant A36C C32A, the self-cleavage came to 0.06.
In the case of A36G C52A it was 1.01.
In the case of A36G C52G, the self-cleavage came out at 1.04.
The same measure for A36G C52U: 1.02; for A36G C11A: 0.85; for A36G C11G: 0.73.
As to A36G C11U, the self-cleavage was 0.93.
In the case of A36G A46G it was 0.11; in that of A36G A46C, 0.08.
With A36G A46U, the self-cleavage was determined as 0.1.
The same measure for A36G C21G: 0.1; for A36G C21A: 0.64.
The same measure for A36G C21U: 1.02; for A36C G35A: 0.94; for A36C G35U: 0.95.
In the case of A36C G35C it was 0.75.
For the variant A36C G51C, the self-cleavage was determined as 0.07.
The same measure for A36C G51A: 0.28; for A36C G51U: 0.11; for A36C G47A: 0.07.
Turning to A36C G47U, the self-cleavage came out at 0.07.
The same measure for A36C G47C: 0.06; for A36C U18G: 0.87.
In the case of A36C U18A it was 0.55; in that of A36C U18C, 0.67; in that of A36C G42A, 0.1.
The same measure for A36C G42U: 0.04; for A36C G42C: 0.08; for A36G A39G: 1.01.
Turning to A36G A39U, the self-cleavage came out at 0.97.
In the case of A36G A39C it was 1.05; in that of A36G C25A, 0.22; in that of A36G C25G, 0.13.
In the case of A36G C25U it was 0.94; in that of A36C C15G, 0.25; in that of A36C C15U, 0.12.
In the case of A36C C15A it was 0.24.
